From ChEMBL document CHEMBL1147748, “Overlapping, nonidentical binding sites of different classes of nonpeptide antagonists for the human gonadotropin-releasing hormone receptor” (J Med Chem, 2006)

Assays:
[1] = biological target: Gonadotropin-releasing hormone receptor (Homo sapiens, UniProt P30968); test: Displacement of [125I]-His5, D-Tyr6]GnRH from human wild type GnRHR
Procedure, shortened: (§1)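 Human GnRH-R (wild type or site-directed point mutant) was transiently expressed in COS-7 cells by electroporation, with cells cultured 36-48 h before membranes were prepared. Membranes (5-20 µg per point) were incubated 2 h at room temperature with 0.3 nM tracer and varying competitor in HEPES pH 7.5, 150 mM NaCl, 0.1% BSA, then filtered and counted.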

[2] = biological target: Gonadotropin-releasing hormone receptor (Homo sapiens, UniProt P30968, Y290L); test: Displacement of [125I]-His5, D-Tyr6]GnRH from mutant GnRHR, GnRHR Y290L
[3] = biological target: Gonadotropin-releasing hormone receptor (Homo sapiens, UniProt P30968, E295A); test: Displacement of [125I]-His5, D-Tyr6]GnRH from mutant GnRHR, GnRHR E295A; procedure, shortened: as §1
[4] = biological target: Gonadotropin-releasing hormone receptor (Homo sapiens, UniProt P30968, E295K); test: Displacement of [125I]-His5, D-Tyr6]GnRH from mutant GnRHR, GnRHR E295K; procedure, shortened: as §1
[5] = biological target: Gonadotropin-releasing hormone receptor (Homo sapiens, UniProt P30968, E295Q); test: Displacement of [125I]-His5, D-Tyr6]GnRH from mutant GnRHR, GnRHR E295Q; procedure, shortened: as §1
[6] = biological target: Gonadotropin-releasing hormone receptor (Homo sapiens, UniProt P30968, L300V); test: Displacement of [125I]-His5, D-Tyr6]GnRH from mutant GnRHR, GnRHR L300V; procedure, shortened: as §1
[7] = biological target: Gonadotropin-releasing hormone receptor (Homo sapiens, UniProt P30968, N305A); test: Displacement of [125I]-His5, D-Tyr6]GnRH from mutant GnRHR, GnRHR N305A; procedure, shortened: as §1
[8] = biological target: Gonadotropin-releasing hormone receptor (Homo sapiens, UniProt P30968, N305K); test: Displacement of [125I]-His5, D-Tyr6]GnRH from mutant GnRHR, GnRHR N305K; procedure, shortened: as §1
[9] = biological target: Gonadotropin-releasing hormone receptor (Homo sapiens, UniProt P30968, H306A); test: Displacement of [125I]-His5, D-Tyr6]GnRH from mutant GnRHR, GnRHR H306A; procedure, shortened: as §1
[10] = biological target: Gonadotropin-releasing hormone receptor (Homo sapiens, UniProt P30968, H306E); test: Displacement of [125I]-His5, D-Tyr6]GnRH from mutant GnRHR, GnRHR H306E; procedure, shortened: as §1
[11] = biological target: Gonadotropin-releasing hormone receptor (Homo sapiens, UniProt P30968, H306K); test: Displacement of [125I]-His5, D-Tyr6]GnRH from mutant GnRHR, GnRHR H306K; procedure, shortened: as §1
[12] = biological target: Gonadotropin-releasing hormone receptor (Homo sapiens, UniProt P30968, F309Q); test: Displacement of [125I]-His5, D-Tyr6]GnRH from mutant GnRHR, GnRHR F309Q; procedure, shortened: as §1
[13] = biological target: Gonadotropin-releasing hormone receptor (Homo sapiens, UniProt P30968, N315A); test: Displacement of [125I]-His5, D-Tyr6]GnRH from mutant GnRHR, GnRHR N315A; procedure, shortened: as §1
[14] = biological target: Gonadotropin-releasing hormone receptor (Homo sapiens, UniProt P30968, N315D); test: Displacement of [125I]-His5, D-Tyr6]GnRH from mutant GnRHR, GnRHR N315D; procedure, shortened: as §1
[15] = biological target: Gonadotropin-releasing hormone receptor (Homo sapiens, UniProt P30968, Y283F); test: Displacement of [125I]-His5, D-Tyr6]GnRH from mutant GnRHR, GnRHR Y283F
[16] = biological target: Gonadotropin-releasing hormone receptor (Homo sapiens, UniProt P30968, M24A); test: Displacement of [125I]-His5, D-Tyr6]GnRH from mutant GnRHR, GnRHR M24A; procedure, shortened: as §1
[17] = biological target: Gonadotropin-releasing hormone receptor (Homo sapiens, UniProt P30968, M24T); test: Displacement of [125I]-His5, D-Tyr6]GnRH from mutant GnRHR, GnRHR M24T; procedure, shortened: as §1
[18] = biological target: Gonadotropin-releasing hormone receptor (Homo sapiens, UniProt P30968, L112K); test: Displacement of [125I]-His5, D-Tyr6]GnRH from mutant GnRHR, GnRHR L112K; procedure, shortened: as §1
[19] = biological target: Gonadotropin-releasing hormone receptor (Homo sapiens, UniProt P30968, L117A); test: Displacement of [125I]-His5, D-Tyr6]GnRH from mutant GnRHR, GnRHR L117A; procedure, shortened: as §1
[20] = biological target: Gonadotropin-releasing hormone receptor (Homo sapiens, UniProt P30968, S118A); test: Displacement of [125I]-His5, D-Tyr6]GnRH from mutant GnRHR, GnRHR S118A
[21] = biological target: Gonadotropin-releasing hormone receptor (Homo sapiens, UniProt P30968, K121A); test: Displacement of [125I]-His5, D-Tyr6]GnRH from mutant GnRHR, GnRHR K121A; procedure, shortened: as §1
[22] = biological target: Gonadotropin-releasing hormone receptor (Homo sapiens, UniProt P30968, S168A); test: Displacement of [125I]-His5, D-Tyr6]GnRH from mutant GnRHR, GnRHR S168A
[23] = biological target: Gonadotropin-releasing hormone receptor (Homo sapiens, UniProt P30968, H182E); test: Displacement of [125I]-His5, D-Tyr6]GnRH from mutant GnRHR, GnRHR H182E; procedure, shortened: as §1
[24] = biological target: Gonadotropin-releasing hormone receptor (Homo sapiens, UniProt P30968, S186D); test: Displacement of [125I]-His5, D-Tyr6]GnRH from mutant GnRHR, GnRHR S186D
[25] = biological target: Gonadotropin-releasing hormone receptor (Homo sapiens, UniProt P30968, Q189E); test: Displacement of [125I]-His5, D-Tyr6]GnRH from mutant GnRHR, GnRHR Q189E; procedure, shortened: as §1
[26] = biological target: Gonadotropin-releasing hormone receptor (Homo sapiens, UniProt P30968, Q189K); test: Displacement of [125I]-His5, D-Tyr6]GnRH from mutant GnRHR, GnRHR Q189K; procedure, shortened: as §1
[27] = biological target: Gonadotropin-releasing hormone receptor (Homo sapiens, UniProt P30968, T190K); test: Displacement of [125I]-His5, D-Tyr6]GnRH from mutant GnRHR, GnRHR T190K
[28] = biological target: Gonadotropin-releasing hormone receptor (Homo sapiens, UniProt P30968, S203K); test: Displacement of [125I]-His5, D-Tyr6]GnRH from mutant GnRHR, GnRHR S203K
[29] = biological target: Gonadotropin-releasing hormone receptor (Homo sapiens, UniProt P30968, T51A); test: Displacement of [125I]-His5, D-Tyr6]GnRH from mutant GnRHR, GnRHR T51A
[30] = biological target: Gonadotropin-releasing hormone receptor (Homo sapiens, UniProt P30968, L112F); test: Displacement of [125I]-His5, D-Tyr6]GnRH from mutant GnRHR, GnRHR L112F; procedure, shortened: as §1

Gonadotropin-releasing hormone receptor (Homo sapiens, UniProt P30968, H182E), sequence (P30968 whole entry H182E): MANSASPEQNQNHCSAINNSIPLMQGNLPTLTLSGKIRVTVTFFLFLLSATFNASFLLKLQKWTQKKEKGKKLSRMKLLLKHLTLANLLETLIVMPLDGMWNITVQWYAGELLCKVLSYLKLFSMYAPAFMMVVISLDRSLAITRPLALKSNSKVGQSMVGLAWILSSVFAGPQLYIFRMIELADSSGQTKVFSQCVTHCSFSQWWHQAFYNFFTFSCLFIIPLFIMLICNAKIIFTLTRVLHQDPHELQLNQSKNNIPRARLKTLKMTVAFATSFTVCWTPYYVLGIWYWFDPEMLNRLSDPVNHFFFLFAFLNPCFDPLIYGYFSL
Gonadotropin-releasing hormone receptor (Homo sapiens, UniProt P30968, Q189E), sequence (P30968 whole entry Q189E): as the sequence (P30968 whole entry H182E) above, with E182H, Q189E counted along it
Gonadotropin-releasing hormone receptor (Homo sapiens, UniProt P30968, H306E), sequence (P30968 whole entry H306E): as the sequence (P30968 whole entry H182E) above, with E182H, H306E counted along it
Gonadotropin-releasing hormone receptor (Homo sapiens, UniProt P30968, F309Q), sequence (P30968 whole entry F309Q): as the sequence (P30968 whole entry H182E) above, with E182H, F309Q counted along it
Gonadotropin-releasing hormone receptor (Homo sapiens, UniProt P30968, L117A), sequence (P30968 whole entry L117A): as the sequence (P30968 whole entry H182E) above, with L117A, E182H counted along it
Gonadotropin-releasing hormone receptor (Homo sapiens, UniProt P30968, E295Q), sequence (P30968 whole entry E295Q): as the sequence (P30968 whole entry H182E) above, with E182H, E295Q counted along it
Gonadotropin-releasing hormone receptor (Homo sapiens, UniProt P30968, N305A), sequence (P30968 whole entry N305A): as the sequence (P30968 whole entry H182E) above, with E182H, N305A counted along it
Gonadotropin-releasing hormone receptor (Homo sapiens, UniProt P30968, M24A), sequence (P30968 whole entry M24A): as the sequence (P30968 whole entry H182E) above, with M24A, E182H counted along it
Gonadotropin-releasing hormone receptor (Homo sapiens, UniProt P30968, N305K), sequence (P30968 whole entry N305K): as the sequence (P30968 whole entry H182E) above, with E182H, N305K counted along it
Gonadotropin-releasing hormone receptor (Homo sapiens, UniProt P30968, S168A), sequence (P30968 whole entry S168A): as the sequence (P30968 whole entry H182E) above, with S168A, E182H counted along it
Gonadotropin-releasing hormone receptor (Homo sapiens, UniProt P30968, T51A), sequence (P30968 whole entry T51A): as the sequence (P30968 whole entry H182E) above, with T51A, E182H counted along it
Gonadotropin-releasing hormone receptor (Homo sapiens, UniProt P30968, Y283F), sequence (P30968 whole entry Y283F): as the sequence (P30968 whole entry H182E) above, with E182H, Y283F counted along it
Gonadotropin-releasing hormone receptor (Homo sapiens, UniProt P30968, L112K), sequence (P30968 whole entry L112K): as the sequence (P30968 whole entry H182E) above, with L112K, E182H counted along it
Gonadotropin-releasing hormone receptor (Homo sapiens, UniProt P30968, Q189K), sequence (P30968 whole entry Q189K): as the sequence (P30968 whole entry H182E) above, with E182H, Q189K counted along it

COc1c(C)cc(-c2[nH]c3ccc(C(C)(C)C(=O)N(CC(C)C)CC(C)C)cc3c2[C@H](C)CNCCc2ccccc2)cc1C
IC50 [1]: 17.7 nM
IC50 [2]: 202 nM
IC50 [3]: 11.2 nM
IC50 [4]: 9.6 nM
IC50 [5]: 15.2 nM
IC50 [6]: 164 nM
IC50 [7]: 3.7 nM
IC50 [8]: 3.7 nM
IC50 [9]: 23.3 nM
IC50 [10]: 48.8 nM
IC50 [11]: 101 nM
IC50 [12]: 222 nM
IC50 [13]: 47.1 nM
IC50 [14]: 49.3 nM
IC50 [15]: 108 nM
IC50 [16]: 17.9 nM
IC50 [17]: 57.1 nM
IC50 [18]: 24.2 nM
IC50 [19]: 4.8 nM
IC50 [20]: 46.8 nM
IC50 [21]: 82.3 nM
IC50 [22]: 8.9 nM
IC50 [23]: 7.6 nM
IC50 [24]: 11.3 nM
IC50 [25]: 15.7 nM
IC50 [26]: 15.8 nM
IC50 [27]: 19.8 nM
IC50 [28]: 14.6 nM
IC50 [29]: 15.8 nM
IC50 [30]: 29.5 nM

CC(C)C[C@H](NC(=O)[C@@H](Cc1ccc(O)cc1)NC(=O)[C@H](Cc1c[nH]cn1)NC(=O)[C@H](CO)NC(=O)[C@H](Cc1c[nH]c2ccccc12)NC(=O)[C@H](Cc1c[nH]cn1)NC(=O)[C@@H]1CCC(=O)N1)C(=O)N[C@@H](CCCN=C(N)N)C(=O)N1CCC[C@H]1C(=O)NCC(N)=O
IC50 [1]: 8.1 nM
IC50 [2]: 951 nM
IC50 [3]: 1.9 nM
IC50 [4]: 3.1 nM
IC50 [5]: 2.4 nM
IC50 [6]: 6.5 nM
IC50 [7]: 12.7 nM
IC50 [8]: 12.4 nM
IC50 [9]: 50.6 nM
IC50 [10]: 52.8 nM
IC50 [11]: 66.2 nM
IC50 [12]: 65.1 nM
IC50 [13]: 0.8 nM
IC50 [14]: 1.5 nM
IC50 [15]: 316 nM
IC50 [16]: 5.9 nM
IC50 [17]: 4.9 nM
IC50 [18]: 3.5 nM
IC50 [19]: 4.1 nM
IC50 [20]: 3.3 nM
IC50 [21]: 267 nM
IC50 [22]: 4 nM
IC50 [23]: 3.6 nM
IC50 [24]: 3.1 nM
IC50 [25]: 16.7 nM
IC50 [26]: 2.4 nM
IC50 [27]: 3.7 nM
IC50 [28]: 3.1 nM
IC50 [29]: 3.1 nM
IC50 [30]: 2.7 nM
